We go through three compounds from ChEMBL document CHEMBL2016480, “Structure-based ligand design of novel bacterial RNA polymerase inhibitors” (ACS Med Chem Lett, 2011).

For test [1], the system named is Escherichia coli. Nature of the test: Antibacterial activity against kanamycin-resistant,acrAB::Tn903 deficient Escherichia coli SM1411 expressing lacI3, lacZ118, proB, trp, nalA, rpsL in the presence of polymyxin B nonapeptide. In kind it is functional.
In test [2] the test system is Bacillus subtilis. Nature of the test: Antibacterial activity against Bacillus subtilis 1S34. In kind it is functional. The method, boiled down: (§1)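 MICs by standard susceptibility testing per British Society for Antimicrobial Chemotherapy guidelines, run in triplicate. For the PMBN lines, tests were repeated with polymyxin B nonapeptide added as an outer-membrane permeabilizer.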

In test [3] the test system is Staphylococcus aureus. Description: Antibacterial activity against Staphylococcus aureus SH1000 expressing rsbU gene. In kind it is functional. The essentials: as §1
In test [4] the test system is Staphylococcus aureus. Description: Antibacterial activity against Staphylococcus aureus SH1000 expressing rsbU gene in the presence of polymyxin B nonapeptide. In kind it is functional. The essentials: as §1
The subject of test [5] is Escherichia coli. Nature of the test: Antibacterial activity against Escherichia coli 1411 expressing lacI3, lacZ118, proB, trp, nalA, rpsL. In kind it is functional. The essentials: as §1
Test [6] in a line: Inhibition of Escherichia coli DNA dependent RNA polymerase assessed as inhibition of [14C]UTP incorporation after 15 mins by liquid scintillation counting.
Test [7] concerns Bacillus subtilis. Nature of the test: Antibacterial activity against Bacillus subtilis 1S34 in the presence of polymyxin B nonapeptide. In kind it is functional. The method, boiled down:
as §1

Test [8] can be described thus: Inhibition of Escherichia coli DNA dependent RNA polymerase after 2 hrs by SYBR Green-based spectrophotometric analysis. The essentials:
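In vitro transcription assay with E. coli RNA polymerase on a Kool NC-45 RNAP template. Activity was reported as IC50 or as percentage inhibition at 100 μM compound.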

The subject of test [9] is Escherichia coli. Description: Antibacterial activity against Escherichia coli 1411 expressing lacI3, lacZ118, proB, trp, nalA, rpsL in the presence of polymyxin B nonapeptide. In kind it is functional. The method, boiled down: as §1
For test [10], the system named is Staphylococcus aureus. Description: Antibacterial activity against Staphylococcus aureus. In kind it is functional.
Test [11] has as its system Escherichia coli. Nature of the test: Antibacterial activity against kanamycin-resistant,acrAB::Tn903 deficient Escherichia coli SM1411 expressing lacI3, lacZ118, proB, trp, nalA, rpsL. In kind it is functional.
Test [12] can be described thus: Inhibition of DNA dependent RNA polymerase.
Test [13] can be described thus: Inhibition of chymotrypsin at 100 uM. The essentials: (§2)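 Counter-screens for promiscuous inhibition using malate dehydrogenase and chymotrypsin enzyme assays. Activity was reported as percentage inhibition at 100 μM compound.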
A further test concerns Saccharomyces cerevisiae. Description: Inhibition of yeast RNA polymerase 2 at 100 uM. The essentials:
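Selectivity assay against yeast RNA polymerase II. Activity was reported as percentage inhibition at 100 μM compound.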

Test [14] can be described thus: Inhibition of malate dehydrogenase at 100 uM. The method, boiled down:
as §2

Values after ≈ are worked out from the molar mass of the structure shown. A value given as a limit tells only on which side of the number the result lay.

As for `CCCC/C(C)=C/C=C(\C)C(=O)c1c(O)cc([C@H](C)CC/C=C/NC(=O)OC)oc1=O` [MYXOPYRONIN B], the MIC in the test on Escherichia coli [1], against Bacillus subtilis [2], against Staphylococcus aureus [3], in the test with Staphylococcus aureus [4], in the test with Escherichia coli [5] and in the test with Bacillus subtilis [7] was > 256 µg/mL each time. The results for the MIC with Escherichia coli [9], in the test with Staphylococcus aureus [10] and against Escherichia coli [11] were > 256 µg/mL, 1 µg/mL (≈ 2.32 µM) and > 256 µg/mL, respectively. For the same compound, the IC50 in test [6] is 0.92 µM; in test [8], 46.5 µM.
Consider `CCCC/C(C)=C/C=C(\C)C(=O)c1c(O)cc(CCC/C=C/NC(=O)OC)oc1=O` [DESMETHYL MYXOPYRONIN B], for which the MIC in the test on Escherichia coli [1], against Bacillus subtilis [2], with Staphylococcus aureus [3], in the test on Staphylococcus aureus [4], in the test on Escherichia coli [5] and in the test with Bacillus subtilis [7] was > 256 µg/mL each time. The MIC was > 256 µg/mL in the test on Escherichia coli [9], 4 µg/mL (≈ 9.58 µM) with Staphylococcus aureus [10] and > 256 µg/mL against Escherichia coli [11]. The IC50 in [12] was found to be 0.34 µM.
With `NS(=O)(=O)c1ccc(C(=O)Nc2ccc(-n3cncn3)nc2)cc1`, the MIC in the test on Escherichia coli [1], against Bacillus subtilis [2], in the test with Staphylococcus aureus [3], in the test on Staphylococcus aureus [4], against Escherichia coli [5] and with Bacillus subtilis [7] was > 256 µg/mL each time. Moreover, the MIC in the test on Escherichia coli [9] and against Escherichia coli [11] was > 256 µg/mL each time. For the same compound, half-maximal inhibition in [8] (IC50) was put at 13.7 µM. Also, the inhibition in [13] stood at 0.6%; in the test on Saccharomyces cerevisiae, 9.3%; in test [14], 1.4%.
